Laboratory results as given in ChEMBL document CHEMBL1125040, “Reversible inhibitors of the gastric (H+/K+)-ATPase. 1. 1-Aryl-4-methylpyrrolo[3,2-c]quinolines as conformationally restrained analogues of 4-(arylamino)quinolines” (J Med Chem, 1990).

Legend:
[1] = species: Sus scrofa; test: In vitro inhibition of [14C]-aminopyrine accumulation was determined in gastric vesicles of pig with outside vesicle pH 7; conditions: Stomach
[2] = tested on: Rattus norvegicus; test: In vivo inhibition of rat gastric secretion was determined at a dose of 10 uM/kg; type: functional, Stomach
Summary of the method: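 Pentagastrin-stimulated lumen-perfused rats given a single iv bolus of 10 μmol/kg. Acid output measured in the gastric perfusate. Percent inhibition taken at peak inhibition relative to the secretory plateau immediately before dosing; mean of four rats ± SEM.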

[3] = tested on: Rattus norvegicus; test: In vivo antisecretory activity was determined for inhibition of gastric secretion in rat; rats died at doses giving less than 50% inhibition; type: organism-based, Stomach
[4] = tested on: Rattus norvegicus; test: In vivo antisecretory activity was determined for inhibition of gastric secretion in rat; type: functional; conditions: Stomach
Summary of the method: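 Lumen-perfused rat stimulated with pentagastrin; compound given as iv bolus; acid output measured in gastric perfusate. Percent inhibition taken at peak inhibition versus secretory plateau just before dosing.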

[5] = pKa value was determined; type: physicochemical

| Compound | IC50 [1] | Inhibition [2] | ED50 [3] | ED50 [4] | pKa [5] |
| --- | --- | --- | --- | --- | --- |
| COc1cccc2c3c(cnc12)CCCN3c1ccccc1C | 110 nM | 21% | – | – | – |
| COc1ccccc1N1CCc2c(C)nc3c(OC)cccc3c21 | 230 nM | – | Toxic | – | – |
| Cc1cccc(C)c1N1CCc2c(C)nc3ccccc3c21 | – | 18% | – | – | – |
| COc1cccc2c3c(c(C)nc12)CCN3c1ccccc1C | 36 nM | – | – | 19.8 µmol/kg | 9.5 |
| COc1cccc2c3c(c(C)nc12)CCN3c1ccccc1 | 84 nM | 17% | Toxic | – | – |
| COc1cccc2c3c(c(C)nc12)CCN3Cc1ccccc1 | 1600 nM | 0% | Toxic | – | – |
| Cc1ccccc1N1CCc2c(C)nc3c(O)cccc3c21 | 61 nM | 23% | – | – | – |
| COc1cccc2c1nc(C)c1ccn(-c3ccccc3C)c12 | 34 nM | 48% | – | 7.1 µmol/kg | 7.4 |
| Cc1ccccc1N1CCc2c(C)nc3ccccc3c21 | 28 nM | 42% | – | – | – |
| Cc1ccccc1-n1c(S)nc2cnc3ccccc3c21 | > 30000 nM | – | – | – | – |
| COc1cccc2c3c(c(C)[n+](C)c12)CCN3c1ccccc1C | 2400 nM | – | – | – | – |
| Cc1ccccc1N1CCc2c(C)nc3c(C)cccc3c21 | 28 nM | 43% | – | – | – |
| Cc1ccccc1-n1cnc2cnc3ccccc3c21 | 2230 nM | – | – | – | – |
| COc1ccc(N2CCc3c(C)nc4c(OC)cccc4c32)c(C)c1 | – | 45% | – | – | – |
| Cc1ccccc1N1CCc2c(C)nc3c(F)cccc3c21 | – | 26% | – | – | – |
| Cc1cc(O)ccc1N1CCc2c(C)nc3ccccc3c21 | – | 41% | – | – | – |
| COc1ccc(N2CCc3c(C)nc4ccccc4c32)c(C)c1 | 26 nM | 51% | – | – | – |
| Cc1ccccc1-n1nnc2cnc3ccccc3c21 | > 30000 nM | – | – | – | – |
| Cc1ccccc1N1CCc2c1c1ccccc1[n+]([O-])c2C | – | 40% | – | – | – |
| Cc1nc2c(OCc3ccccc3)cccn2c1CC#N | 13 nM | – | – | 0.31 µmol/kg | – |
| CCOC(=O)c1cnc2c(OC)cccc2c1Nc1ccccc1C | 37 nM | – | – | 8.2 µmol/kg | – |
| COc1ccc2[nH]c([S+]([O-])Cc3ncc(C)c(OC)c3C)nc2c1 (centres undefined) [OMEPRAZOLE] | – | – | – | 0.45 µmol/kg | – |
